# Experiments:
# Conditions in all cases: in vivo
# [1] = system: Rattus norvegicus; assay: Biodistribution in spleen of immature female rat after 1 hr administration of 3 micro Ci (111 kBq) in the absence of 60 microg estradiol; assay type: ADME, organism-based
# Outline: (§1)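 Immature female Long Evans rats (21–24 days, 45–70 g), three to five per group, given 125I-labeled steroid (3 μCi, 111 kBq) by lateral tail vein without anesthesia. Vehicle: ethanol diluted in saline with 1% Tween-80, final ethanol 9%, 0.22 μm filtered. +E2 groups received 60 μg unlabeled estradiol co-injected. Killed under ether at set times; tissues KCl-washed, blotted, weighed, gamma counted; %ID/g, mean with SE.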
# [2] = system: Rattus norvegicus; assay: Biodistribution in blood of immature female rat after 5 hour administration of 3 micro Ci (111 kBq) in the absence of 60 microg estradiol; assay type: ADME, organism-based
# Outline: (§2)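 Immature female Long Evans rats (21–24 days, 45–70 g), unanesthetized in retention cages, given 3 µCi (111 kBq) 125I-labeled steroid i.v. via lateral tail vein. Vehicle was ethanol diluted in saline containing 1% Tween-80, giving 9% ethanol final. The blocking group received 60 µg unlabeled estradiol co-injected. Rats were killed under ether by axillary bleeding, and tissues were KCl-washed and gamma-counted. Data are %ID/g, mean ± SE, n=3–5.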
# [3] = system: Rattus norvegicus; assay: Biodistribution in liver of immature female rat after 12 hour administration of 3 micro Ci (111 kBq) in the absence of 60 microg estradiol; assay type: ADME, organism-based; outline: as §2
# [4] = system: Rattus norvegicus; assay: Biodistribution in kidney of immature female rat after 12 hour administration of 3 micro Ci (111 kBq) in the absence of 60 microg estradiol; assay type: ADME, organism-based; outline: as §2
# [5] = system: Rattus norvegicus; assay: Biodistribution in spleen of immature female rat after 12 hour administration of 3 micro Ci (111 kBq) in the absence of 60 microg estradiol; assay type: ADME, organism-based; outline: as §1
# [6] = system: Rattus norvegicus; assay: Biodistribution in uterus / spleen, muscle, lungs of immature female rat after 12 hour administration of 3 micro Ci (111 kBq) in the absence of 60 microg estradiol; assay type: ADME, organism-based
# Outline: (§3)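 Immature female Long Evans rats (21–24 days, 45–70 g), 3–5 per group, unanesthetized in retention cages, given 3 μCi (111 kBq) 125I-labeled steroid by lateral tail vein. Vehicle: ethanol diluted with saline containing 1% Tween-80, final ethanol 9%. +E2 group co-injected 60 μg unlabeled estradiol (1 h only). Killed under ether; tissues KCl-washed, weighed, gamma-counted. Output: %ID/g (mean, SE) and uterus to blood or nontarget (muscle, spleen, lungs) ratios.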
# [7] = system: Rattus norvegicus; assay: Biodistribution in kidney of immature female rat after 1 hr administration of 3 micro Ci (111 kBq) in the absence of 60 microg estradiol; assay type: ADME, organism-based; outline: as §2
# [8] = system: Rattus norvegicus; assay: Biodistribution in fat of immature female rat after 12 hour administration of 3 micro Ci (111 kBq) in the absence of 60 microg estradiol; assay type: ADME, organism-based, Adipose tissue; outline: as §2
# [9] = system: Rattus norvegicus; assay: Biodistribution in fat of immature female rat after 5 hour administration of 3 micro Ci (111 kBq) in the absence of 60 microg estradiol; assay type: ADME, organism-based, Adipose tissue; outline: as §2
# [10] = system: Rattus norvegicus; assay: Biodistribution in spleen of immature female rat after 3 hour administration of 3 micro Ci (111 kBq) in the absence of 60 microg estradiol; assay type: ADME, organism-based; outline: as §1
# [11] = system: Rattus norvegicus; assay: Biodistribution in thyroid of immature female rat after 1 hr administration of 3 micro Ci (111 kBq) in the presence of (+E2); assay type: ADME, organism-based, Thyroid gland; outline: as §1
# [12] = system: Rattus norvegicus; assay: Biodistribution in fat of immature female rat after 3 hour administration of 3 micro Ci (111 kBq) in the absence of 60 microg estradiol; assay type: ADME, organism-based, Adipose tissue; outline: as §2
# [13] = system: Rattus norvegicus; assay: Biodistribution in uterus / blood of immature female rat after 3 hour administration of 3 micro Ci (111 kBq) in the absence of 60 microg estradiol; assay type: ADME, organism-based
# Outline: (§4)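 Same in vivo procedure: immature female Long Evans rats (21–24 days), three to five per group, 3 μCi (111 kBq) tracer i.v. via tail vein in 9% ethanol/saline/1% Tween-80, ± 60 μg estradiol co-injected at 1 h. Uterus %ID/g (gamma counting) divided by blood, or by nontarget organ (muscle, spleen, lungs), %ID/g to give ratios.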
# [14] = system: Rattus norvegicus; assay: Biodistribution in uterus / blood of immature female rat after 5 hour administration of 3 micro Ci (111 kBq) in the absence of 60 microg estradiol; assay type: ADME, organism-based; outline: as §4
# [15] = system: Rattus norvegicus; assay: Biodistribution in liver of immature female rat after 5 hour administration of 3 micro Ci (111 kBq) in the absence of 60 microg estradiol; assay type: ADME, organism-based; outline: as §2
# [16] = system: Rattus norvegicus; assay: Biodistribution in liver of immature female rat after 1 hr administration of 3 micro Ci (111 kBq) in the absence of 60 microg estradiol; assay type: ADME, organism-based; outline: as §2
# [17] = system: Rattus norvegicus; assay: Biodistribution in fat of immature female rat after 1 hr administration of 3 micro Ci (111 kBq) in the presence of (+E2); assay type: ADME, organism-based, Adipose tissue; outline: as §2
# [18] = system: Rattus norvegicus; assay: Biodistribution in lungs of immature female rat after 1 hr administration of 3 micro Ci (111 kBq) in the absence of 60 microg estradiol; assay type: ADME, organism-based, Lung; outline: as §2
# [19] = system: Rattus norvegicus; assay: Biodistribution in uterus / spleen, muscle, lungs of immature female rat after 3 hour administration of 3 micro Ci (111 kBq) in the absence of 60 microg estradiol; assay type: ADME, organism-based; outline: as §3
# [20] = system: Rattus norvegicus; assay: Biodistribution in thyroid of immature female rat after 12 hour administration of 3 micro Ci (111 kBq) in the absence of 60 microg estradiol; assay type: ADME, organism-based, Thyroid gland; outline: as §1
# [21] = system: Rattus norvegicus; assay: Biodistribution in thyroid of immature female rat after 5 hour administration of 3 micro Ci (111 kBq) in the absence of 60 microg estradiol; assay type: ADME, organism-based, Thyroid gland; outline: as §1
# [22] = system: Rattus norvegicus; assay: Biodistribution in muscle of immature female rat after 1 hr administration of 3 micro Ci (111 kBq) in the presence of (+E2); assay type: ADME, organism-based, Muscle tissue; outline: as §1
# [23] = system: Rattus norvegicus; assay: Biodistribution in kidney of immature female rat after 1 hr administration of 3 micro Ci (111 kBq) in the presence of (+E2); assay type: ADME, organism-based; outline: as §2
# [24] = system: Rattus norvegicus; assay: Biodistribution in liver of immature female rat after 3 hour administration of 3 micro Ci (111 kBq) in the absence of 60 microg estradiol; assay type: ADME, organism-based; outline: as §2
# [25] = system: Rattus norvegicus; assay: Biodistribution in uterus / blood of immature female rat after 12 hour administration of 3 micro Ci (111 kBq) in the absence of 60 microg estradiol; assay type: ADME, organism-based; outline: as §4
# [26] = system: Rattus norvegicus; assay: Biodistribution in blood of immature female rat after 1 hr administration of 3 micro Ci (111 kBq) in the presence of (+E2); assay type: ADME, organism-based; outline: as §2
ID/g [1] [%],ID/g [2] [%],ID/g [3] [%],ID/g [4] [%],ID/g [5] [%],uterus to nontarget tissue ratio [6] [%],ID/g [7] [%],ID/g [8] [%],ID/g [9] [%],ID/g [10] [%],ID/g [11] [%],ID/g [12] [%],uterus to blood %ID/g ratio (unitless) [13] [%],uterus to blood ratio [14] [%],ID/g [15] [%],ID/g [16] [%],ID/g [17] [%],ID/g [18] [%],"Uterus to nontarget tissue (spleen, muscle, lungs) uptake ratio [19] [%]",ID/g [20] [%],SMILES,other results
2.04,0.51,0.83,1.23,0.7,19.35,1.64,0.47,0.75,0.72,441,1.13,13.35,20.08,1.42,2,1.82,0.84,11.77,4651,CO[C@H]1C[C@@]2(C)[C@@H](CC[C@@]2(O)/C=C\I)[C@@H]2CCc3c(ccc(O)c3F)[C@H]21,ID/g [21]: 2369%; ID/g [22]: 0.77%; ID/g [23]: 1.36%; ID/g [24]: 1.21%; Uterus-to-blood radioactivity ratio (dimensionless) [25]: 34.58%
1.16,0.36,0.8,0.29,0.25,17.02,1.07,0.89,1.7,0.72,98,1.42,10.6,10.01,1.36,1.35,1.39,0.71,8.32,898,C[C@@H]1Cc2c(ccc(O)c2F)[C@H]2CC[C@@]3(C)[C@@H](CC[C@@]3(O)/C=C\I)[C@H]12,ID/g [26]: 0.45%; ID/g [21]: 380%; ID/g [22]: 0.44%; ID/g [23]: 0.79%; ID/g [24]: 1.18%; Uterus-to-blood radioactivity ratio (dimensionless) [25]: 16.64%
0.68,0.39,1.57,0.32,0.19,15.57,1.41,1.67,4.59,0.91,56,4,17.28,16.4,3.6,4.36,5.65,1.47,7.15,217,C[C@@H]1Cc2c(ccc(O)c2F)[C@H]2CC[C@@]3(C)[C@@H](CC[C@@]3(O)/C=C/I)[C@H]12,ID/g [26]: 0.44%; ID/g [21]: 114%; ID/g [22]: 0.97%; ID/g [23]: 1.82%; ID/g [24]: 3.44%; Uterus-to-blood radioactivity ratio (dimensionless) [25]: 17.87%

# Reference: ChEMBL document CHEMBL1126849, “Synthesis of A-ring fluorinated derivatives of (17 alpha,20E/Z)-[125I]iodovinylestradiols: effect on receptor binding and receptor-mediated target tissue uptake” (J Med Chem, 1993)
